Screening data: PubChem, Broad Institute
A selection follows.
PGC1a Ac signal = raises PGC1a acetylation signal in U2OS cells; U2OS PGC1a acetylation AlphaScreen, overnight; activation, % at 15.6 µM; 350,000 tested, 0.21% active; AID 651723;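 active = every replicate reaching activation of at least 50%, whatever the mean replicate activation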;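 also: hits raise the AlphaScreen acetylation signal above neutral controls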
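System: flag-PGC1a/GCN5 U2OS cells / Input: 7000 cells/well / Compound: single test concentration per compound / Incubation: overnight compound treatment, 37 °C / Technique: AlphaScreen on lysates with anti-acetyl-lysine antibody, acceptor and donor beads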
* = called active by the depositor.

SMILES | PGC1a Ac signal
Cc1ccc(C)n1-c1ccc(-c2nnco2)cc1 | -52
CCCCSCCCNC(=O)c1cn(C)c2ccc(S(=O)(=O)N3CCCC3)cc2c1=O | -10
CC(C)(C)c1ccc(-n2nc(C#N)c(Cl)cc2=O)cc1 | -82
CN(C)/C=N/c1nc2nccc(-c3ccccn3)n2n1 | -47
COc1ccc(Nc2ccnc3ccccc23)cc1 | -51
CCCc1nc2c(=O)n(C)c(=O)nc-2n(C)n1 | -75
COc1cccc2c1C(=O)c1c(O)c3c(c(O)c1C2=O)C[C@@](O)(C(C)=O)C[C@@H]3O[C@H]1C[C@H](N)[C@H](O)[C@H](C)O1 | -51
COC(=O)[C@]1(Cc2ccccc2)N=C(c2ccc(OCCCO)cc2)O[C@@H]1c1ccccc1 | 77*
Cc1ccc(S(=O)(=O)N(C)C[C@H]2Oc3ccc(NC(=O)CCC(F)(F)F)cc3C(=O)N([C@H](C)CO)C[C@@H]2C)cc1 | -48
Cc1ccc(S(=O)(=O)NC2=NCCCCC2)cc1 | -46
Cc1ccc(O)c(NC(=O)c2ccc3c(c2)C(=O)N(CC(C)C)C3=O)c1 | -44
O=C1C=CC(=O)c2c(O)c(N3CCN(CCO)CC3)c(Cl)c(O)c21 | -51
C[C@@H]1CN([C@H](C)CO)C(=O)c2cc(NC(=O)Cc3cn(C)c4ccccc34)ccc2O[C@@H]1CN(C)C(=O)Nc1ccccc1 | -108
Cc1ccc(S(=O)(=O)N(C)C[C@@H]2OCCCC[C@H](C)Oc3ccc(NS(C)(=O)=O)cc3C(=O)N([C@@H](C)CO)C[C@@H]2C)cc1 | -42
CN(C)C(=O)C[C@@H]1CC[C@@H]2[C@H](COC[C@@H](O)CN2C(=O)C2CCOCC2)O1 | -56
NCCCn1c(C(=O)c2cc(Cl)c(N)c(Cl)c2)c2ccc([N+](=O)[O-])cc2[n+]1[O-] | -54
Cc1ccc(NC(=O)CN(C)S(=O)(=O)c2cccs2)c(Br)c1 | 59*
Cc1cc(C)c(C(=O)/C=C/c2ccc(C(C)C)cc2)c(=O)[nH]1 | -64
N#CC1(NC(=O)Cn2ncc(Cl)c(Cl)c2=O)CCCCC1 | 98*
CCOc1ccc(NC(=O)CN2CCC(n3cnc4cc(F)ccc43)CC2)cc1 | 67*
N#CCc1ccc(NC(=O)/C=C/c2ccc([N+](=O)[O-])o2)cc1 | 299*
Nc1nc(Nc2ccccc2)nc2ccccc12 | 52*
CC1=CCC2C(=O)N(c3cccc(C(=O)NCc4ccccc4)c3)C(=O)C2C1 (stereo unspecified) | -63
NNS(=O)(=O)c1ccc(Cc2ncc(C(F)(F)F)cc2Cl)s1 | -50
COCCCNC(=O)c1ccc(Cn2c(=O)c3ccccc3n(Cc3ccccc3C)c2=O)cc1 | -52
SMILES | PGC1a Ac signal
O=C(c1ccccc1)c1nn(-c2ccc(Cl)cc2)c(=O)cc1C(F)(F)F | 179*
COc1ccccc1C(NC(C)=O)c1cc(Cl)c2cccnc2c1O (stereo unspecified) | -46
CC(C)C(=O)Nc1cccc(NC(=S)NC(=O)c2ccc([N+](=O)[O-])cc2)c1 | -48
CCOC(=O)c1c2c(n(C)c1C)C(=O)C(=O)c1ccc(Br)cc1-2 | 83*
O=C(O)c1cc(-c2ccc3c(c2)OCO3)nc2ccccc12 | 93*
Nc1c(C(=O)c2ccccc2)sc2nsc(SCCN3CCCC3)c12 | 126*
C[C@H](CO)N1C[C@H](C)[C@H](CN(C)C(=O)NC2CCCCC2)Oc2cc(C#Cc3cccc(F)c3)ccc2S1(=O)=O | -48
CCN1/C(=C/C(C)=C/c2sc3ccccc3[n+]2CC)Sc2ccccc21 | 98*
O=C(Oc1ccc[nH]c1=O)c1cc([N+](=O)[O-])cc([N+](=O)[O-])c1 | -53
CC(=O)Nc1ccc(NS(=O)(=O)c2ccc(C)cc2)cc1[N+](=O)[O-] | 58*
O=S(=O)(c1ccccc1)c1ncc(C(F)(F)F)cc1Cl | 55*
CC(NC(=O)Nc1cccnc1)(C(F)(F)F)C(F)(F)F | 62*
CO[C@@H]1CN(C)C(=O)c2cc(NC(C)=O)ccc2OC[C@H](C)N(C(=O)c2cccnc2)C[C@H]1C | -49
O=C(c1cc(Cl)ccc1Cl)N1CCc2ccccc21 | -43
O=C1CCCc2ccccc2N1Cc1ccc(Cl)cc1Cl | -56
Cc1nnc(Nc2ccc3c(c2)OCO3)c2ccccc12 | 84*
C=C1C(=O)OC2C1CCC(C)=C1C(=O)C3OC3(C)C12 (stereo unspecified) | 82*
CCCCOc1ccc(C(=O)C(CN2CCOCC2)c2ccccc2)cc1 (stereo unspecified) | -80
C/C(=N/NC(=O)CNC(=O)c1ccccn1)c1ccc([N+](=O)[O-])cc1 | -44
COc1ccc(CCN2C(=O)N(c3ccc(OC)cc3)C(=O)C2CC(=O)Nc2ccccc2)cc1 (stereo unspecified) | -48
O=C1C=CCCN1C(=O)/C=C/c1cccc(C(F)(F)F)c1 | -78
COc1ccc(C(=O)Nc2ccc(S(=O)(=O)Nc3cc(C)nc(C)n3)cc2)cc1 | -43
CCCNC(=O)Nc1ccc2c(c1)C(=O)N(C)C[C@H](OC)[C@H](C)CN(CC1CCCC1)[C@@H](C)CO2 | -44
Cc1ccc(S(=O)(=O)N(C)C[C@@H]2Oc3cc(C#Cc4ccncc4)ccc3S(=O)(=O)N([C@H](C)CO)C[C@H]2C)cc1 | -42
CC(C)(C)NS(=O)(=O)c1ccc(CCC(=O)N2CCOCC2)cc1 | -46
SMILES | PGC1a Ac signal
CN1C2C=C3C(C#N)=C(N)C(C#N)(C#N)C(c4ccc(Br)cc4)C3C1CC2 (stereo unspecified) | -42
Cc1ccc(C2CC2c2n[nH]c(=S)n2-c2ccc(Cl)cc2)cc1 (stereo unspecified) | -45
Cc1ccc(Nc2nc(C)cc(C)c2C(N)=O)c(C)c1 | -40
COc1cccc(C(=O)N/N=C/C(Br)=C/c2ccccc2)c1 | 101*
COc1c(O)cc(O)c2c(=O)cc(-c3ccccc3)oc12 | 64*
O=C(C[C@H]1CC[C@H](NC(=O)NC2CCCCC2)[C@H](CO)O1)NCc1ccc(Cl)cc1 | -54
CC(N=C1NS(=O)(=O)c2ccccc21)C(=O)NCCCc1ccccc1 (stereo unspecified) | -47
Cc1ccc(S(=O)(=O)N(C)C[C@@H]2Oc3cc(C#Cc4ccncc4)ccc3S(=O)(=O)N([C@@H](C)CO)C[C@H]2C)cc1 | -60
CCOc1ccc(CC(=O)Nc2ccc(NC(=O)c3ccco3)cc2)cc1OCC | 133*
CCN(CC)c1ccc(NC(=O)c2cc(OC)cc(OC)c2)c(C)c1 | 99*
O=C(NN=C1c2ccccc2-c2ccccc21)c1ccccc1Br | -66
COc1ccc(C#Cc2ccc([C@@H]3[C@H](CO)N4CCCCN(C(=O)Nc5ccc(F)cc5)C[C@@H]34)cc2)cc1 | 71*
Cc1nnc2sc(-c3ccc(NC(=O)c4ccc(-c5ccc(Cl)cc5Cl)o4)cc3)nn12 | 98*
Cc1ccc(CCC(=O)Nc2ccc(Cl)cc2)o1 | -72
COCC(=O)N1C[C@@H](C)[C@@H](OC)CN(C)C(=O)c2ccc(NC(=O)c3cnccn3)cc2OC[C@@H]1C | -61
CC(C)(C)C1CCC(CN2C(Nc3ccccc3)=NC[C@@H]2Cc2ccccc2)CC1 (stereo partly specified) | -88
COc1ccc2cc3c(N)nn(C(=O)c4ccccc4Cl)c3nc2c1 | -42
CCn1nnc(NC(=O)c2ccc(C(C)(C)C)cc2)n1 | -41
NC(=S)N/N=C/c1cccc(O)c1O | 76*
COCCCNC(=O)c1ccc(CSCc2ccc(C)cc2)o1 | -46
COc1ccc(C2c3c(-c4ccccc4O)n[nH]c3C(=O)N2CCc2ccc(OC)c(OC)c2)cc1 (stereo unspecified) | 63*
CC(C)c1ccccc1NC(=O)Cn1c(-c2ccccc2Cl)nc2ccccc21 | -43
Cc1ccc(OCC(=O)N/N=C/c2ccc([N+](=O)[O-])o2)cc1 | 84*
